According to the RNAGym collection of RNA variant scans (doi:10.1002/anie.201605470):

B1: Osa-1-4 twister ribozyme (parent)
chain: CCGCCUAACACUGCCAAUGCCGGUCCCAAGCCCGGAUAAAAGUGGAGGGGGCGG

Variants of: B1
Assay: self-cleavage, relative activity (ratio to wild type); higher = more cleavage; co-transcriptional
How it was run: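 A DNA template for a 54-nucleotide Oryza sativa twister ribozyme was synthesised with 97 % wild-type base and 1 % of each other base at the 48 positions downstream of the cleavage site. It was transcribed in vitro for 2 h at 37 °C, allowing co-transcriptional self-cleavage, then reverse-transcribed with a template-switching oligonucleotide, PCR-amplified and deep-sequenced. Cleavage status was scored from reads with or without upstream sequence. Relative activity is fraction cleaved normalised to wild type.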

Row | Variant | self-cleavage
1 | A36G U43A | 0.92
2 | A36U G35U | 1.04
3 | A36U G35A | 0.92
4 | A36U G35C | 0.82
5 | A36G U37C | 1.04
6 | A36G U37A | 1.02
7 | A36G U37G | 1.03
8 | A36G G34U | 0.82
9 | A36G G34C | 0.31
10 | A36G G34A | 0.91
11 | A36G C32A | 0.09
12 | A36G C32U | 0.17
13 | A36G C32G | 0.16
14 | A36U C21A | 0.91
15 | A36U C21G | 0.1
16 | A36U C21U | 1.04
17 | A36G G42C | 0.24
18 | A36G G42A | 0.8
19 | A36G G42U | 0.08
20 | A36C U18G | 0.87
21 | A36C U18A | 0.55

Row | Variant | self-cleavage
22 | A36C U18C | 0.67
23 | A36C G22A | 0.6
24 | A36C G22U | 0.35
25 | A36C G22C | 0.08
26 | A36U C11A | 0.87
27 | A36U C11G | 0.72
28 | A36U C11U | 0.94
29 | A36G C11A | 0.85
30 | A36G C11U | 0.93
31 | A36G C11G | 0.73
32 | A36G A39U | 0.97
33 | A36G A39G | 1.01
34 | A36G A39C | 1.05
35 | A36G U12G | 0.39
36 | A36G U12C | 0.69
37 | A36G U12A | 0.99
38 | A36C U43C | 0.13
39 | A36C U43G | 0.11
40 | A36C U43A | 0.15
41 | A36C G54C | 0.19
42 | A36C G54U | 0.55

Row | Variant | self-cleavage
43 | A36C G54A | 0.27
44 | A36C G51U | 0.11
45 | A36C G51A | 0.28
46 | A36C G51C | 0.07
47 | A36U C25U | 0.92
48 | A36U C25A | 0.12
49 | A36U C25G | 0.1
50 | A36C G13A | 0.04
51 | A36C G13U | 0.02
52 | A36C G13C | 0.03
53 | A36G G35C | 0.93
54 | A36G G35A | 0.92
55 | A36G G35U | 0.91
56 | A36G G13U | 0.03
57 | A36G G13A | 0.24
58 | A36G G13C | 0.03
59 | A36C C52U | 0.82
60 | A36C C52G | 0.51
61 | A36C C52A | 0.37
62 | A36U A8G | 0.71
63 | A36U A8U | 0.34

Row | Variant | self-cleavage
64 | A36U A8C | 0.09
65 | A36G C25U | 0.94
66 | A36G C25A | 0.22
67 | A36G C25G | 0.13
68 | A36U C33U | 0.89
69 | A36U C33G | 0.08
70 | A36U C33A | 0.24
71 | A36U C14G | 0.13
72 | A36U C14A | 0.07
73 | A36U C14U | 0.5
74 | A36U | 1.03
75 | A36G | 1.03
76 | A36U C52A | 1.04
77 | A36U C52U | 1.06
78 | A36U C52G | 1.06
79 | A36G C9U | 0.77
80 | A36G C9A | 0.53
81 | A36G C9G | 0.89
82 | A36G C52U | 1.02
83 | A36G C52A | 1.01
84 | A36G C52G | 1.04
